# Only a selection was taken, and hits are over-represented in it overall.
# Hsp70 act: switches on Hsp70 transcription; HeLa Hsp70 promoter luciferase reporter, luminescence; scaled: vehicle 0, proteasome-inhibitor control 100%; activation, % at 10 µM; actives 0.04% (n = 200,000); AID 1203;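 active = activation above the mean across all tested compounds plus 3 SD, cutoff set per campaign, cut at about 5.5% in these data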;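 also: 100% = MG132 at 30 µM as the positive control and 0% = DMSO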
# HSF1 activator: increases HSF-1 driven luciferase reporter signal; NIH3T3-HGL HSF-1 luciferase reporter, MG132, 8 h; 100% = twice DMSO control signal; activation, % at 9 µM; actives 1.7% (n = 300,000);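 active = mean replicate activation of at least 50% with a set share of replicates each reaching 50%; inconclusive = only one of those two conditions met; inactive = mean below 50% and too few replicates reaching it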;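 also: 0% = median of the neutral control wells and 100% = twice that signal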
# L major viab: Leishmania major promastigote growth inhibition | Leishmania major promastigotes, resazurin fluorescence viability | inhibition, % at 10 µM | actives 9% (n = 200,000); in the data active = inhibition above about 50%;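 also: promastigotes grown with compound for 44 hours at 28 °C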
# HSF1 inh: HSF1 inhibition; actives 0.77% (n = 300,000); AID 2098; activity change, negative = inhibition, % at 7.5 µM (by protocol); NIH3T3-HGL HSE-luciferase, MG132-induced, luminescence 8 h; stronger effect = lower value;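 active = more than half of replicate wells show activity change below -50%, luminescence cut by over half; inconclusive = some wells, but at most half, below -50%; inactive = no replicate well below -50%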;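 also: luciferase reports HSF-1 transcriptional activity via heat shock element; 0% = median of DMSO wells and -100% = zero luminescence signal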
# T cruzi repl: blocks replication of Trypanosoma cruzi; T. cruzi beta-gal in NIH3T3, luminescence, 90 h; inhibition, % (concentration not given with the values); actives 1.4% (n = 300,000); AID 1885;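 active = mean inhibition across valid replicates above about 55%, limit read from the data; inconclusive = mean below that limit but half or more replicates reach it; inactive = mean below it, under half of replicates reach it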;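 also: signal also drops with host cell toxicity which is not excluded here; 0% = plate median of DMSO wells and 100% = zero luminescence signal; higher percent means less beta-gal luminescence so fewer parasites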
#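 Test system: β-gal T. cruzi (Tulahuen C4) inside NIH/3T3 cells / Quantity: 5,000 cells/well / Measured by: luminescence from GalScreen with 0.05% NP40, read after 60 min / Medium: DMEM plus 2% FBS / Measure: parasite load inhibition, % / Reagent: Tulahuen C4 trypomastigotes, 5000/well / Schedule: co-culture of at least 90 h after 3 h attachment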
# Starred values were filed as active, the others as inactive; ? = inconclusive; nt = no result given.
SMILES,Hsp70 act,HSF1 activator,L major viab,HSF1 inh,T cruzi repl
O=C(CN1C2=NCCN2c2ccccc21)c1ccc(Br)cc1,0,-39,18,-28,11
O=C(O)CCNC(=O)C12CC3CC(CC(C3)C1)C2,0,-5,14,-5,4
Cc1ccc(C(=O)C(C)OC(=O)c2nc(Cl)ccc2Cl)cc1 (configuration not stated),nt,4,nt,-4,-5
O=S(=O)(NCCCSc1ccccc1)c1ccccc1F,nt,-3,nt,1,3
COc1ccc(CN2CCN(CCCc3ccccc3)CC2)c(OC)c1,0,-19,91*,0,41
C=CCN=c1scc(-c2ccccc2)n1/N=C/c1ccccn1,0,52*,11,38,-26
COc1ccc(-n2nc([N+](=O)[O-])c(=NC3CCN(Cc4ccccc4)CC3)n2O)cc1,0,19,46,10,51
CC(C)[C@H](Nc1ccc(S(=O)(=O)N2CCOCC2)cc1[N+](=O)[O-])C(=O)OCC(=O)N(C(C)C)C(C)C,0,-6,82*,2,8
Cc1ccc(CN(Cc2cccnc2)C(=O)CN2C(=O)COc3ccccc32)o1,0,2,73*,0,55*
Cc1c(Cl)cccc1NC(=O)CNc1cccc(S(=O)(=O)N(C)C)c1,0,1,72*,8,-1
COc1ccc(S(=O)(=O)NCC2CCCN(C(=O)C3CCCC3)C2)cc1 (configuration not stated),0,-70,0,-62*,-10
CC1CCN(c2oc(-c3ccc(F)cc3)nc2C#N)CC1,nt,7,nt,6,1
O=C1/C(=C/c2ccc(Br)cc2)Oc2cc(O)ccc21,nt,49,nt,39,-8
COc1cc(Oc2ccccc2)nc(N)n1,nt,-6,nt,0,-4
O=C(NCc1ccccn1)c1ccc(NS(=O)(=O)c2cccc(Cl)c2)cc1,nt,10,nt,-4,-3
Cc1[nH]nc2c1C(c1ccc(-c3ccccc3C#N)o1)C(C#N)=C(N)O2 (configuration not stated),0,17,100*,11,-7
CCOC(=O)C1(CC2CCCCO2)CCN(Cc2cc3ccccc3[nH]2)CC1 (configuration not stated),0,-10,67*,-7,5
O=C(O)C(=O)Nc1ccc(NC(=O)C(c2ccccc2)c2ccccc2)cc1,nt,-66,nt,-55*,1
CCCCc1c(O)c2ccccc2n(CCCC)c1=O,0,-52,-6,-39,-5
Cc1cccc(N2C(N)=C(C#N)C(C#N)(C#N)C2c2ccccc2)c1 (configuration not stated),0,18,9,10,-2
COC(=O)C(C)Sc1ncnc2c1nnn2-c1ccc(F)cc1 (configuration not stated),0,126*,10,88,-23
O=C(c1cc(S(=O)(=O)N2CCC3(CC2)OCCO3)ccc1F)N1CCCCC1,0,0,-6,-6,-10
CC(CC(=O)Nc1cccc(F)c1)S(=O)(=O)c1ccc2c(c1)NC(=O)CO2 (configuration not stated),nt,1,nt,2,-13
CCCCC(=O)Nc1cccc(NC(=S)NC(=O)Cc2ccccc2)c1,0,12,52*,-6,-20
CCN(Cc1ccncc1)Cc1ccc(Br)cc1,nt,-3,nt,-8,22
SMILES,Hsp70 act,HSF1 activator,L major viab,HSF1 inh,T cruzi repl
O=C(N/N=C/c1c(O)ccc2ccccc12)c1cccc(C(F)(F)F)c1,0,0,97*,2,57*
CCOc1ccccc1Nc1cc(C)c2cccc(C)c2n1,nt,-24,nt,-2,27
COc1ccc(Nc2cc(C)c3c(O)cccc3n2)cc1,nt,11,nt,13,60*
NC(=O)c1sc2nc(-c3cccnc3)ccc2c1N,nt,0,nt,-1,5
CCN(CC)S(=O)(=O)c1ccc(NC(=O)C2CCCN(C(=O)c3ccc(Cl)cc3)C2)cc1 (configuration not stated),0,-4,97*,0,6
CC(C)CC(=O)c1c[nH]c(C(=O)NCc2ccc(F)cc2)c1,nt,5,nt,1,3
COc1cccc2sc(NC(=O)c3ccc(Br)s3)nc12,1,33,15,21,10
O=C(CN1C(=O)C2CCCCC2C1=O)Nc1cccc([N+](=O)[O-])c1 (configuration not stated),nt,12,nt,3,-6
Cc1ccc2c(c1)cc(C(=O)N[C@@H](Cc1ccccc1)C(=O)O)n2C,nt,0,nt,-3,-18
CCOc1ccccc1C(=O)N[C@H](C(=O)Nc1nc2c(s1)CCCC2)C(C)C,0,22,22,-3,69*
CCOC(=O)c1nnn(-c2nonc2N)c1CSc1nnc(N)s1,0,-10,-4,-1,-6
CCCCNC(=O)C1=C(N)C(C(=O)Nc2ccc(C)c(S(=O)(=O)N3CCCCC3)c2)SC1=Nc1ccc(C)cc1C (configuration not stated),0,-1,-25,2,6
Cn1nc(C(=O)NNC(=O)C2CSC3(C)CCC(=O)N23)c2ccccc2c1=O (configuration not stated),nt,-6,nt,2,-15
COc1ccc(C(CC(=O)Nc2ccccc2OC)n2cccc2)cc1 (configuration not stated),0,4,54*,-1,5
CC(=O)Nc1ccc(S(=O)(=O)N2CCSC2c2ccccc2)cc1 (configuration not stated),0,-19,14,-4,3
COc1ccc(C2Oc3ccccc3C3=C2C(c2cccs2)n2ncnc2N3)cc1 (configuration not stated),0,18,69*,9,23
C=CCN1C(=O)C(CC(=O)Nc2ccc(OC)cc2)SC1=Nc1ccc(S(N)(=O)=O)cc1 (configuration not stated),0,30,-10,4,7
C=CCc1ccccc1OCC(=O)N/N=C/c1ccc(OC(C)=O)cc1OC(C)=O,0,-13,98*,-2,33
c1ccc2cc(CN3CCOCC3)ccc2c1,0,-11,54*,-4,-8
Cc1c(C)c(C)c(CO/N=C/c2cccs2)c(C)c1C,nt,5,nt,-10,-4
Cc1ccc(/C=C2\SC(=S)N(CCCC(=O)Nc3cccnc3)C2=O)cc1,nt,-70,nt,-60*,6
CC(=O)c1nn(-c2ccc(C(F)(F)F)cc2)c(=O)[nH]c1=O,nt,8,nt,1,3
Cc1cc(Cl)c(OCCCCNC(C)(C)C)c(Br)c1,-1,8,98*,-8,29
Cc1ccc(N(NC(=O)C(O)(c2ccccc2)c2ccccc2)C(=O)CCl)cc1,0,75*,88*,72,-9
Cc1cccc(OCCNc2cc(N3CCN(C)CC3)ccc2[N+](=O)[O-])c1,0,-5,48,2,67*

# Assay outcomes from PubChem BioAssay.
